Laboratory results from ChEMBL document CHEMBL4196218, “Synthesis and in Vitro Bioactivity of Polyunsaturated Fatty Acid Conjugates of Combretastatin A-4” (J Nat Prod, 2018).
Active and inactive are the calls of the source. The rule behind the calls is not given here.

Assays:
[1] = system: MCF7; experiment: Cytotoxicity against human MCF7 cells after 72 hrs by MTS/PMS assay; type: functional, cell-based; details: for IC50: MCF7, 72 h
How it was run: (§1)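 MCF-7 cells grown in DMEM with 10% heat-inactivated FBS, penicillin, streptomycin, L-glutamine and MEM NEAA at 37 °C, 5% CO2. Seeded at 5000 cells/well. After 24 h, given fresh medium plus compound (DMSO stock diluted in DPBS; final 0–10 μM) for 72 h. Then serum-free medium with MTS/PMS for 1 h at 37 °C. A490 read, viability as % of untreated cells. IC50 read graphically. Six replicates, three independent experiments.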

[2] = species: Bos taurus; experiment: Inhibition of bovine tubulin polymerization at 1 uM measured every 30 secs for 2 hrs by turbidity method
How it was run: (§2)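 Kit-based turbidity assay with tubulin at 26.7 μM (2.94 mg/mL) in G-PB buffer (polymerization buffer, GTP, glycerol), assembled on ice. Compound stocks in DMSO diluted in water to give 1 or 10 μM. A350 read every 30 s for 2 h at 37 °C. Nocodazole and DMSO (1.43% or 0.14% v/v) as controls. Duplicate assays. Area under curve compared by one-way ANOVA with Bonferroni post-test.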

[3] = species: Bos taurus; experiment: Inhibition of bovine tubulin polymerization at 10 uM measured every 30 secs for 2 hrs by turbidity method; how it was run: as §2
[4] = species: Bos taurus; experiment: Inhibition of bovine tubulin polymerization assessed as lag time for tubulin polymerization at 1 uM measured every 30 secs for 2 hrs by turbidity method; how it was run: as §2
[5] = system: MCF7; experiment: Cytotoxicity against human MCF7 cells assessed as cell viability at 5 to 10 uM after 72 hrs by MTS/PMS assay relative to control; type: functional; how it was run: as §1

| inhibition [2] | inhibition [3] | TIME [4] | SMILES | IC50 [1] | Activity [1] | Activity [5] |
| --- | --- | --- | --- | --- | --- | --- |
| Active | inactive | 0.25 to 0.333 h | CCCCC/C=C\C/C=C\C/C=C\C/C=C\CCCC(=O)Oc1cc(/C=C\c2cc(OC)c(OC)c(OC)c2)ccc1OC | 700 nM | Dose-dependent effect |  |
| Active | inactive | 0.25 to 0.333 h | CCCCC/C=C\C/C=C\CCCCCCCC(=O)Oc1cc(/C=C\c2cc(OC)c(OC)c(OC)c2)ccc1OC | > 10000 nM |  | 65 - 75% |
| Active | inactive | 0.25 to 0.333 h | CC/C=C\C/C=C\C/C=C\CCCCCCCC(=O)Oc1cc(/C=C\c2cc(OC)c(OC)c(OC)c2)ccc1OC | > 10000 nM |  | 65 - 75% |

| SMILES | inhibition [2] | inhibition [3] | TIME [4] | IC50 [1] | Activity [1] | Activity [5] |
| --- | --- | --- | --- | --- | --- | --- |
| COc1ccc(/C=C\c2cc(OC)c(OC)c(OC)c2)cc1O [COMBRETASTATIN A4] | Active |  |  | 200 nM |  |  |
